From ChEMBL document CHEMBL1221273, “Addressing time-dependent CYP 3A4 inhibition observed in a novel series of substituted amino propanamide renin inhibitors, a case study” (Bioorg Med Chem Lett, 2010)

Key:
CYP3A4 [1] = target: T1, CYP3A4 (Homo sapiens, UniProt P08684); experiment: Ratio of IC50 for human CYP3A4 without preincubation to IC50 for human CYP3A4 preincubated for 30 mins; details: read-out: Ratio IC50
Procedure, shortened: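 Human liver microsomes (0.25 mg/mL) were preincubated 0 or 30 min at 37 °C with compound (0.03–200 µM) and 1 mM NADPH in 125 mM phosphate buffer. Testosterone (500 µM) was then added for 15 min at 37 °C. Reactions were quenched with acetonitrile and 6β-hydroxytestosterone was measured by HPLC-MS/MS. IC50s were determined under each condition, and the shift is the ratio of the 0-min to the 30-min IC50.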

CYP3A4 [2] = target: T1, CYP3A4; experiment: Inhibition of CYP3A4 in human liver microsome at 3 uM; assay type: ADME; details: liver microsomes
[3] = Clearance in Sprague-Dawley rat at 30 mg/kg, po; assay type: ADME, organism-based; set-up: dose 30 mg/kg, route oral; details: in vivo
Canis familiaris = experiment: Volume of distribution at steady state in Beagle dog at 3 mg/kg, po; assay type: ADME, organism-based, Canis lupus familiaris; set-up: dose 3 mg/kg, route oral; details: in vivo
Rattus norvegicus [4] = experiment: Antihypertensive activity in double transgenic rat hypertensive model assessed as time required to reduce blood pressure at 1 mg/kg, po; assay type: functional
Rattus norvegicus [5] = experiment: Volume of distribution at steady state in Sprague-Dawley rat at 30 mg/kg, po; assay type: ADME, organism-based; set-up: dose 30 mg/kg, route oral; details: in vivo
[6] = Intrinsic clearance in human liver microsome; assay type: ADME; details: liver microsomes
Procedure, shortened: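 Compound (1 µM) was incubated at 37 °C with human liver microsomes (1 mg/mL) and an NADPH regenerating system in 125 mM phosphate buffer. Samples were quenched with acetonitrile at 2, 5, 10, 20, 45 and 75 min and parent loss was followed by HPLC-MS/MS. CLint was calculated from the initial elimination rate constant.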

Rattus norvegicus [7] = experiment: Antihypertensive activity in double transgenic rat hypertensive model assessed as reduction in blood pressure at 1 mg/kg, po; assay type: functional
[8] = Clearance in Beagle dog at 3 mg/kg, po; assay type: ADME, organism-based, Canis lupus familiaris; set-up: dose 3 mg/kg, route oral; details: in vivo
[9] = Metabolic stability in human liver microsome assessed as compound remaining at 50 uM after 1 hr; assay type: ADME; details: liver microsomes, read-out: Stability
Cytochrome P450 3A4 [10] = target: T2, Cytochrome P450 3A4 (Homo sapiens, UniProt P08684); experiment: Inhibition of CYP3A4 in human liver microsome preincubated for 30 mins; assay type: ADME, microsomes
T2 sequence (P08684 whole entry): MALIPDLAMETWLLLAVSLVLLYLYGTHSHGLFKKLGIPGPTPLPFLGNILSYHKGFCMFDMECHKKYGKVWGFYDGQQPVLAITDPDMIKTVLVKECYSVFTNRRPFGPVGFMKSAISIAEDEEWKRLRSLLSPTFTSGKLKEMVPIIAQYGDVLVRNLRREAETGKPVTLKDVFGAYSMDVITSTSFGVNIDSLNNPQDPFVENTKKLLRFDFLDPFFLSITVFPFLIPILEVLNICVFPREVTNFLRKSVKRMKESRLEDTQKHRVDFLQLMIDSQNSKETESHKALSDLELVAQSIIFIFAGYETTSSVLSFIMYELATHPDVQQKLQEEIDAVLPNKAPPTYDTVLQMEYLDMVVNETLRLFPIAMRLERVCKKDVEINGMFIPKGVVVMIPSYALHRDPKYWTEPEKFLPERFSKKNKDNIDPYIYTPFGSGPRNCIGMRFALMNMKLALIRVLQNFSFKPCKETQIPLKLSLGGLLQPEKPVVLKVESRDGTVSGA
Procedure, shortened: (§1)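 Human liver microsomes (0.25 mg/mL) pre-incubated 0 or 30 min at 37 °C with test compound (0.03–200 µM range as printed) and 1 mM NADPH in 125 mM phosphate buffer. Testosterone (500uM) then added as CYP3A substrate, 15 min further at 37 °C. Quenched with acetonitrile, centrifuged, and 6b-hydroxytestosterone formation read by HPLC-MS/MS. IC50 averaged over at least two replicates.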

CYP3A4 [11] = target: T1, CYP3A4; experiment: (§2) Inhibition of CYP3A4 in human liver microsome; assay type: ADME, microsomes; details: human, liver microsomes; procedure, shortened: as §1
Cytochrome P450 3A4 [12] = target: T2, Cytochrome P450 3A4; experiment: as §2; assay type: ADME, microsomes; procedure, shortened: as §1
[13] = Half life in Sprague-Dawley rat at 30 mg/kg, po; assay type: ADME, organism-based; set-up: dose 30 mg/kg, route oral; details: in vivo
[14] = Metabolic stability in human liver microsome assessed as compound remaining at 20 uM after 1 hr; assay type: ADME; details: liver microsomes, read-out: Stability
Renin [15] = target: T3, Renin (Homo sapiens, UniProt P00797); experiment: Inhibition of human recombinant renin in presence of pH 7.4 buffer
T3 sequence (P00797 whole entry): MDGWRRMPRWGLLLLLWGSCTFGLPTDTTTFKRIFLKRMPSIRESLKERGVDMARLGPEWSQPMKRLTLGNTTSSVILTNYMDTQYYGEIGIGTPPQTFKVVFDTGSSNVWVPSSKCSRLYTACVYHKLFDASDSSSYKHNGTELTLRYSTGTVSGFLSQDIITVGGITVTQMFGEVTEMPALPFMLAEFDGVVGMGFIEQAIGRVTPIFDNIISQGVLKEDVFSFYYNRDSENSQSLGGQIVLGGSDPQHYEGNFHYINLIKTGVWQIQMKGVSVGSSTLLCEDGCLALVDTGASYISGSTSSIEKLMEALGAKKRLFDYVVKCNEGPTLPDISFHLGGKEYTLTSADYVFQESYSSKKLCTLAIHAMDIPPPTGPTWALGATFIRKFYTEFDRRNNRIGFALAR
Procedure, shortened: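 Recombinant human renin (3 pg/µL) in PBS pH 7.4 with 1 mM EDTA and 0.1% BSA, premixed with human tetradecapeptide (1–14) substrate and hydroxyquinoline sulfate. Compounds were diluted in DMSO and added, then incubated 3 h at 37 °C. AngI accumulation was measured by immunoassay. % inhibition was computed for each concentration and IC50 obtained by curve fitting. Values are the mean of at least two replicates.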

[16] = Oral bioavailability in Sprague-Dawley rat at 30 mg/kg; assay type: ADME, organism-based; details: in vivo
[17] = Oral bioavailability in Beagle dog at 3 mg/kg; assay type: ADME, organism-based, Canis lupus familiaris; details: in vivo
Renin [18] = target: T3, Renin; experiment: Inhibition of human recombinant renin in presence of plasma by immunoassay; assay type: cell-free
Procedure, shortened: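 Pooled frozen human citrate plasma was spiked with recombinant human renin (150 pg/mL final). Compounds at various concentrations in DMSO were added to a 7:1 mix of plasma and anti-AngI trapping antibody (final antiserum 1:50,000) in Tris/EDTA pH 7.2, then incubated 2 h at 37 °C. AngI was read by immunoassay and IC50 fitted. Values are the mean of at least two replicates.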

[19] = Half life in Beagle dog at 3 mg/kg, po; assay type: ADME, organism-based, Canis lupus familiaris; set-up: dose 3 mg/kg, route oral; details: in vivo
Rattus norvegicus [20] = experiment: Antihypertensive activity in double transgenic rat hypertensive model assessed as time required to reduce blood pressure at 3 mg/kg, po; assay type: functional
Rattus norvegicus [21] = experiment: Antihypertensive activity in double transgenic rat hypertensive model assessed as reduction in blood pressure at 3 mg/kg, po; assay type: functional

T1 sequence (P08684 whole entry): as the sequence (P08684 whole entry) above

Compound	IC50 shift (CYP3A4 [1])	also measured
COCCc1ccc(Cl)c(CN(C(=O)[C@H](Cc2ccc(OCCOc3c(Cl)cc(C)cc3Cl)cc2)C(N)=O)C2CC2)c1	55	
COCCc1ccc(Cl)c(CN(CC2CC2)C(=O)[C@@H](CN)Cc2ccc(OCCOc3c(Cl)cc(C)cc3Cl)cc2)c1	100	
COCCc1ccc(Cl)c(CN(C(=O)[C@@H](CN)Cc2ccc(CCOc3c(Cl)cc(C)cc3Cl)cc2)C2CC2)c1	60	
COCCCc1cc(CN(C(=O)[C@@H](CN)Cc2ccc(OCCOc3c(Cl)cc(C)cc3Cl)cc2)C2CC2)c2ccccc2n1	120	
COCCc1ccc(Cl)c(CN(C(=O)[C@@H](CN)Cc2ccccc2)C2CC2)c1	120	
COCCCc1ccc(Cl)c(CN(C(=O)[C@@H](CN)Cc2ccc(OCCOc3c(Cl)cc(C)cc3Cl)cc2)C2CC2)c1	110	inhibition at 3 µM (CYP3A4 [2]): 7%; CL/F [3]: 2.1 L/h/kg; Vdss (Canis familiaris): 8.4 L/kg; Time (Rattus norvegicus [4]): 24 h; Vdss (Rattus norvegicus [5]): 12 L/kg; CLint scaled [6]: 0.9 L/h/kg; Activity (Rattus norvegicus [7]): 13 mmHg; CL/F [8]: 0.96 L/h/kg; remaining at 1 h, 50 µM [9]: 98%; IC50 (Cytochrome P450 3A4 [10]): 120 nM; kinact (CYP3A4 [11]): 0.00157 s⁻¹; IC50 (Cytochrome P450 3A4 [12]): 14000 nM; Ki (Cytochrome P450 3A4 [12]): 3200 nM; half-life [13]: 6 h; remaining at 1 h, 20 µM [14]: 94%; IC50 (Renin [15]): 0.09 nM; bioavailability [16]: 41%; bioavailability [17]: 32%; IC50 (Renin [18]): 2.4 nM; half-life [19]: 17 h
COCCc1ccc(Cl)c(C[C@@H](C[C@@H](CN)Cc2ccc(OCCOc3c(Cl)cc(C)cc3Cl)cc2)C2CC2)c1	1.7	
COCCCc1cc(CN(C(=O)[C@@H](CN)Cc2ccc(OCCOc3c(Cl)cc(C)cc3Cl)cc2)C2CC2)c(Cl)c[n+]1[O-]	70	
COCCCc1cc(CN(C(=O)[C@@H](CN)Cc2ccc(OCCOc3c(Cl)cc(C)cc3Cl)cc2)C2CC2)c(Cl)cn1	90	
Cc1cc(Cl)c(OCCOc2ccc(C[C@H](CN)C(=O)N(Cc3cc(CCCC#N)ccc3Cl)C3CC3)cc2)c(Cl)c1	120	Time (Rattus norvegicus [20]): 48 h; Activity (Rattus norvegicus [21]): 27 mmHg
COCCc1ccc(Cl)c(CN(C(=O)[C@@H](CN)Cc2ccc(OCCOc3c(Cl)cc(C)cc3Cl)cc2)C2CC2)c1	110	
COCCc1ccc(Cl)c(CN(C)C(=O)[C@@H](CN)Cc2ccc(OCCOc3c(Cl)cc(C)cc3Cl)cc2)c1	40	
COCCCc1cc(CN(C(=O)[C@@H](CN)Cc2ccc(OCCOc3c(Cl)cc(C)cc3Cl)cc2)C2CC2)cc(OCCN2CCOCC2)c1	< 1	
COCCc1ccc(Cl)c(CN(C(=O)[C@@H](CN)Cc2ccc(OCCOc3c(Cl)cc(C)cc3Cl)cc2)C2CCC2)c1	180	
COCCc1ccc(Cl)c(C[C@H](C[C@@H](CN)Cc2ccc(OCCOc3c(Cl)cc(C)cc3Cl)cc2)C2CC2)c1	3.5	
CC(=O)N(C)Cc1ccc(Cl)c(CN(C(=O)[C@@H](CN)Cc2ccc(OCCOc3c(Cl)cc(C)cc3Cl)cc2)C2CC2)c1	35	
COCCc1ccc(Cl)c(CN(CC2CCC2)C(=O)[C@@H](CN)Cc2ccc(OCCOc3c(Cl)cc(C)cc3Cl)cc2)c1	130	
COCCc1ccc(Cl)c(CN(C[C@@H](CN)Cc2ccc(OCCOc3c(Cl)cc(C)cc3Cl)cc2)C2CC2)c1	5.8	
Cc1cc(Cl)c(OCCOc2ccc(C[C@H](CN)C(=O)N(Cc3cc(CCS(C)(=O)=O)ccc3Cl)C3CC3)cc2)c(Cl)c1	50	
Cc1cc(Cl)c(OCCOc2ccc(C[C@H](CN)C(=O)N(Cc3cc(CCCC#N)cc4cccnc34)C3CC3)cc2)c(Cl)c1	140	
COCCc1ccc(Cl)c(CN(C(=O)[C@H](Cc2ccc(OCCOc3c(Cl)cc(C)cc3Cl)cc2)[C@H](C)N)C2CC2)c1	60	
COCCc1ccc(Cl)c(CN(C(=O)CCc2ccc(OCCOc3c(Cl)cc(C)cc3Cl)cc2)C2CC2)c1	40	
COCCCc1cc(CN(C(=O)[C@@H](CN)Cc2ccc(OCCOc3c(Cl)cc(C)cc3Cl)cc2)C2CC2)cc(OCCOC)c1	1.5	
